Assay results from ChEMBL document CHEMBL1141213, “Lysosomotropism of basic cathepsin K inhibitors contributes to increased cellular potencies against off-target cathepsins and reduced functional selectivity” (J Med Chem, 2005).

Tests used:
Cathepsin S [1] = target: T1, Cathepsin S (Mus musculus, UniProt O70370); assay: Inhibitory activity against mouse cathepsin S
Cathepsin S [2] = target: T1, Cathepsin S; assay: Inhibitory activity against mouse cathepsin S in mouse splenocytes; assay type: cell-based
Method in brief: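 Splenocytes from 8–10-week C57Bl/6 mouse spleens, red cells lysed in NH4Cl buffer, suspended at 2.5×10^7 cells/mL in RPMI/HEPES pH 7. Preincubated with compound 60 min at 37 °C, then iodinated probe BIL-DMK (1 nM) added for 20 min.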

A20 = assay: Effect of compound on antigen presentation in mouse A20 cells transfected with PC-specific mIgM by IL-2 secretion; assay type: functional, cell-based
Method in brief: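 A20 cells transfected with PC-specific mIgM (1×10^5) preincubated with compound 60 min at 37 °C in RPMI 1640 with 10% FBS, glutamine and β-mercaptoethanol. DO.11.10 T cells (1×10^5) and PC-OVA antigen (30 μg/mL) added, then incubated overnight. IL-2 secreted into medium measured by ELISA. IC50 taken against DMSO as the no-inhibition control; at least duplicate experiments.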

[3] = Partition co-efficient, logP of the compound; assay type: physicochemical; conditions: octanol/water
[4] = Dissociation constant, pKa of the compound; assay type: physicochemical
Cathepsin K [5] = target: Cathepsin K (Homo sapiens, UniProt P43235); assay: Inhibitory activity against humanized rabbit cathepsin K; design: species or system Oryctolagus cuniculus
Cathepsin B [6] = target: T2, Cathepsin B (Homo sapiens, UniProt P07858); assay: Inhibitory activity against human cathepsin B
Cathepsin B [7] = target: T2, Cathepsin B; assay: Inhibitory activity against human cathepsin B expressed in HepG2 cells; assay type: cell-based
Procathepsin L [8] = target: T3, Procathepsin L (Homo sapiens, UniProt P07711); assay: Inhibitory activity against human cathepsin L
T3 sequence (P07711 whole entry): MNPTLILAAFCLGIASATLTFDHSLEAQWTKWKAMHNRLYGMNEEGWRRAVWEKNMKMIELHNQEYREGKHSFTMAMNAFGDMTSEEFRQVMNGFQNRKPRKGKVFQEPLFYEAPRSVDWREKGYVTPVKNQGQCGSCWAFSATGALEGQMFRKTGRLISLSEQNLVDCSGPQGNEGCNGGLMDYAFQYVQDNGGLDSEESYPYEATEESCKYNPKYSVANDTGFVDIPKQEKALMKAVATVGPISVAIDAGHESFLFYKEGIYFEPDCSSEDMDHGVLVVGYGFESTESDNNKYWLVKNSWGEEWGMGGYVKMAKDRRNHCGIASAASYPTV

Procathepsin L [9] = target: T3, Procathepsin L; assay: Inhibitory activity against human cathepsin L expressed in HepG2 cells; assay type: cell-based
Cathepsin S [10] = target: T4, Cathepsin S (Homo sapiens, UniProt P25774); assay: Inhibitory activity against human cathepsin S
T4 sequence (P25774 whole entry): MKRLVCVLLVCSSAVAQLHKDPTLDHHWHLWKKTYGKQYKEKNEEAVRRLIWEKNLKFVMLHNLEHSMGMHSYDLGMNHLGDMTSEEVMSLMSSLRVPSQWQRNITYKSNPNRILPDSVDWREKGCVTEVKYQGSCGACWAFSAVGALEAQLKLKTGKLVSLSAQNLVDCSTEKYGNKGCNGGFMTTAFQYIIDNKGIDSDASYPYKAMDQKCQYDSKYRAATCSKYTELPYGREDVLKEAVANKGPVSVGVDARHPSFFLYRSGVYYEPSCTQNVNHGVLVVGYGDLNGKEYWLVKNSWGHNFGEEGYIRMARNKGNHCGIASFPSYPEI

Cathepsin S [11] = target: T4, Cathepsin S; assay: Inhibitory activity against human cathepsin S expressed in ramos cells; assay type: cell-based
Cathepsin K [12] = target: T5, Cathepsin K (Oryctolagus cuniculus, UniProt P43236); assay: Inhibitory activity against rabbit cathepsin K
T5 sequence (P43236 whole entry): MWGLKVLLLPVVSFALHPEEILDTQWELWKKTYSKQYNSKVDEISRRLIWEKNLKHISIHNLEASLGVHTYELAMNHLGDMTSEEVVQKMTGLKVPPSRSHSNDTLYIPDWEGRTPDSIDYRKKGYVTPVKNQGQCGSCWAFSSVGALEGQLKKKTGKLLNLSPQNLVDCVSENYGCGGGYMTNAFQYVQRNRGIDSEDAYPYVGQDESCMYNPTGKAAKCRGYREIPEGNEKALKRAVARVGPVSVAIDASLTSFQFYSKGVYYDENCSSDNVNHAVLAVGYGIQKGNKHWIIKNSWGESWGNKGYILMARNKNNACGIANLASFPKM

Osteoclast = assay: Effect of compound on degradation of collagen in osteoclast bone resorption assay; assay type: functional, cell-based; conditions: Oryctolagus cuniculus
Rattus norvegicus [13] = assay: Volume of distribution in rat administered with 10 mg/kg, po; assay type: ADME, organism-based; design: dose 10 mg/kg, route oral; conditions: in vivo
Rattus norvegicus [14] = assay: Plasma concentration in rat at 10 mg/kg, po; assay type: ADME, organism-based; design: dose 10 mg/kg, route oral; conditions: in vivo
Method in brief: (§1)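 Rats dosed 10 mg/kg po or 5 mg/kg iv; tissues and plasma taken 2 h after dosing. Tissue weighed, homogenized in 2 volumes water, then 3 volumes acetonitrile with internal standard, homogenized again and centrifuged. Supernatant quantified by LC-MS/MS against a standard curve from spiked rat plasma.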

[15] = Volume of distribution in rat administered with 5 mg/kg, iv; assay type: ADME, organism-based; design: dose 5 mg/kg, route intravenous; conditions: in vivo, read-out: Vdss
Rattus norvegicus [16] = assay: Plasma concentration in rat at 5 mg/kg, iv; assay type: ADME, organism-based; design: dose 5 mg/kg, route intravenous; conditions: in vivo; method in brief: as §1

T1 sequence (O70370 whole entry): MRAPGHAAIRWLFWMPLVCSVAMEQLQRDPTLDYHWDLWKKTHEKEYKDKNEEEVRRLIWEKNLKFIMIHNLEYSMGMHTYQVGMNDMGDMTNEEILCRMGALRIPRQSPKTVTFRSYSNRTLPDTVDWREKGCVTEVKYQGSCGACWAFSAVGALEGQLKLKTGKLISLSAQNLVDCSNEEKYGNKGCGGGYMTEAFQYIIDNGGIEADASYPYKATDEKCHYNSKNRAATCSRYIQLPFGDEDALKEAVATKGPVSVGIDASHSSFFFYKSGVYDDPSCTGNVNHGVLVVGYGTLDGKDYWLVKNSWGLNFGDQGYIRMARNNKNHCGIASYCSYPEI

SMILES	IC50 (Cathepsin S [1])	IC50 (Cathepsin S [2])	IC50 (A20)	logP [3]	pKa [4]	IC50 (Cathepsin K [5])	IC50 (Cathepsin B [6])	IC50 (Cathepsin B [7])	IC50 (Procathepsin L [8])	IC50 (Procathepsin L [9])	IC50 (Cathepsin S [10])	IC50 (Cathepsin S [11])	IC50 (Cathepsin K [12])	IC50 (Osteoclast)	Vdss (Rattus norvegicus [13])	concentration (Rattus norvegicus [14])	Vd [15]	concentration (Rattus norvegicus [16])
CN1CCN(c2nc(-c3ccc(C(=O)NC4(C(=O)NCC(F)(F)F)CCCCC4)cc3)cs2)CC1	33000 nM	> 10000 nM	> 100000 nM	2.9	6.84													
N#CCNC(=O)C1(NC(=O)c2ccc(-c3csc(N4CCOCC4)n3)cc2)CCCCC1	8500 nM	6700 nM	> 100000 nM			2.3 nM	4200 nM	2900 nM	24000 nM	> 10000 nM	27000 nM	> 10000 nM	9.5 nM	41 nM				
CCCN1CCN(c2ccc(C(=O)NC3(C(=O)NCC#N)CCCCC3)cc2)CC1 [BALICATIB]	6350 nM	480 nM	6180 nM	1.81	7.76		4800 nM	61 nM	503 nM	48 nM	65000 nM	2900 nM			4.7 L/kg			
N#CCNC(=O)[C@H](CC1CCCCC1)NC(=O)c1ccccc1	13 nM	40 nM	1220 nM			1030 nM	19000 nM	940 nM	55 nM	230 nM	5.3 nM	10 nM						
CC(C)C[C@@H](C(=O)NCC#N)c1cccc(-c2ccc(N3CCNCC3)cc2)c1	34100 nM	740 nM	8600 nM	3.46	8.77	7.8 nM	86000 nM	4400 nM	2600 nM	320 nM	20000 nM	1340 nM	33 nM	149 nM				
CN1CCN(c2nc(-c3ccc(C(=O)NC4(C(=O)NCC#N)CCCCC4)cc3)cs2)CC1	5400 nM	318 nM	6200 nM	2.3	7.01	0.25 nM	1100 nM	17 nM	6300 nM	340 nM	47000 nM	790 nM	0.5 nM		11 L/kg	2400 nM		
N#CCNC(=O)C1(NC(=O)c2ccc(N3CCOCC3)cc2)CCCCC1	4500 nM	8500 nM	> 100000 nM	0.98		19 nM	15400 nM	4400 nM	32000 nM	> 10000 nM	52000 nM	4800 nM	72 nM	580 nM			1.9 L/kg	170 nM
